Assays:
[1] = test system: CCRF-CEM; test: Cytotoxicity against human lymphoblastic leukemic CCRF-CEM cell line was evaluated as the concentration required for 50% inhibition of the growth of the control value; format: functional, cell-based
In short: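 CCRF-CEM cells in RPMI 1640 with 10% dialyzed FBS, 16 mM HEPES and 8 mM MOPS, seeded at 4.8×10⁴ cells/well. Duplicate wells got graded concentrations diluted from a 4 mg/mL DMSO stock. After 72 h (95% air/5% CO₂), cells were counted on a Coulter counter. IC50 was taken from dose-response curves as 50% growth inhibition versus control.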

[2] = test system: CCRF-CEM; test: Compound was evaluated for reversal of growth inhibition against human lymphoblastic leukemic CCRF-CEM cells at 0.46 uM concentration and with 100 uM of hypoxanthine; format: functional
[3] = test system: CCRF-CEM; test: Compound was evaluated for reversal of growth inhibition against human lymphoblastic leukemic CCRF-CEM cells at 0.46 uM concentration and with 5 uM of Thymidine; format: functional
[4] = test system: CCRF-CEM; test: Compound was evaluated for reversal of growth inhibition against human lymphoblastic leukemic CCRF-CEM cells at 0.46 uM concentration and with 300 uM of AICA; format: functional
[5] = In vivo antitumor activity against lymphosarcoma tumor type after intraperitoneal administration of 50 mg/kg dose given twice daily for 8 days; format: functional; details: ip, 192 h
In short: (§1)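 6C3HED lymphosarcoma: 1–2 mm³ fragments implanted sc by trocar in the axilla of syngeneic C3H mice. Dosing ip twice daily for 8 days, starting 24 h after implant. One day after the last dose, tumor volume was taken as L(W²)/2 and compared with controls to give % inhibition. Deaths over group size were recorded.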

[6] = In vivo antitumor activity against […] tumor type after intraperitoneal administration of 100 mg/kg dose given once daily for 10 days; format: functional; details: ip, 240 h
In short: (§2)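 C3H mammary adenocarcinoma fragments (1–2 mm³) were trocar-implanted sc axillary in syngeneic C3H mice. Treatment was ip once daily for 10 days, beginning 24 h post-implant. Tumor width and length were measured one day after the final dose, with V = L(W²)/2. Growth inhibition was calculated against untreated controls, and toxicity/total was noted.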

[7] = test system: Mus musculus; test: In vivo antitumor activity against lymphosarcoma tumor type was expressed as toxic deaths/total treated mice at 50 mg/kg dose given twice daily for 8 days; 0/10; format: ADME, organism-based; set-up: dose 50 mg/kg; details: 192 h
[8] = In vivo antitumor activity against lymphosarcoma tumor type after intraperitoneal administration of 200 mg/kg dose given twice daily for 8 days; format: functional; details: ip, 192 h; in short: as §1
[9] = In vivo antitumor activity against C3H mammary tumor type after intraperitoneal administration of 400 mg/kg dose given once daily for 10 days; details: ip, 240 h
[10] = test system: Mus musculus; test: In vivo antitumor activity against […] tumor type was expressed as toxic deaths/total treated mice at 100 mg/kg dose given once daily for 10 days; 1/10; format: ADME, organism-based; set-up: dose 100 mg/kg; details: 240 h
[11] = test system: Mus musculus; test: In vivo antitumor activity against lymphosarcoma tumor type was expressed as toxic deaths/total treated mice at 100 mg/kg dose given twice daily for 8 days; 0/9; format: ADME, organism-based; set-up: dose 100 mg/kg; details: 192 h
[12] = In vivo antitumor activity against lymphosarcoma tumor type after intraperitoneal administration of 100 mg/kg dose given twice daily for 8 days; format: functional; details: ip, 192 h; in short: as §1
[13] = In vivo antitumor activity against […] tumor type after intraperitoneal administration of 200 mg/kg dose given once daily for 10 days; format: functional; details: ip, 240 h; in short: as §2
[14] = test system: Mus musculus; test: In vivo antitumor activity against C3H mammary tumor type was expressed as toxic deaths/total treated mice at 400 mg/kg dose given once daily for 10 days; 2/10; details: 240 h
[15] = test system: Mus musculus; test: In vivo antitumor activity against […] tumor type was expressed as toxic deaths/total treated mice at 50 mg/kg dose given once daily for 10 days; 2/10; format: ADME, organism-based; set-up: dose 50 mg/kg; details: 240 h
[16] = test system: Mus musculus; test: In vivo antitumor activity against 6C3HED tumor type was expressed as toxic deaths/total treated mice at 400 mg/kg dose; 2/10; format: ADME, organism-based; set-up: dose 400 mg/kg
[17] = In vivo antitumor activity against […] tumor type after intraperitoneal administration of 50 mg/kg dose given once daily for 10 days; format: functional; details: ip, 240 h; in short: as §2
[18] = test system: Mus musculus; test: In vivo antitumor activity against […] tumor type was expressed as toxic deaths/total treated mice at 200 mg/kg dose given once daily for 10 days; 0/10; format: ADME, organism-based; set-up: dose 200 mg/kg; details: 240 h
[19] = In vivo antitumor activity against 6C3HED tumor type after intraperitoneal administration of 400 mg/kg; format: functional; details: ip; in short: as §1

`Nc1nc(N)c(CCCCc2csc(C(=O)N[C@@H](CCC(=O)O)C(=O)O)c2)c(O)n1` showed an IC50 [1] of 142 nM.

In the case of `Nc1nc(N)c(CCCCc2ccc(C(=O)N[C@@H](CCC(=O)O)C(=O)O)s2)c(O)n1`, the IC50 [1] is reported as 59 nM.

With `Cc1nc(N)[nH]c(=O)c1CCCCc1ccc(C(=O)N[C@@H](CCC(=O)O)C(=O)O)cc1` the IC50 [1] was 2330 nM.

`Nc1nc(N)c(CCCNc2ccc(C(=O)N[C@@H](CCC(=O)O)C(=O)O)cc2)c(O)n1` showed an Inhibition [2] of 0%, an Inhibition [3] of 77% and an Inhibition [4] of 55%. For the same compound, the IC50 [1] was 198 nM.

For `Nc1nc(O)c(CCCCc2ccc(C(=O)N[C@@H](CCC(=O)O)C(=O)O)cc2)c(O)n1`, the IC50 [1] was 39800 nM.

With `Nc1nc(N)c(CCCCCCCCCC(=O)N[C@@H](CCC(=O)O)C(=O)O)c(O)n1` the IC50 [1] was > 47100 nM.

Compound `Nc1nc(N)c(CCCCc2ccc(C(=O)N[C@@H](CCC(=O)O)C(=O)O)cc2)c(N)n1` has an IC50 [1] of 42 nM.

With `Nc1nc(N)c(CCCCc2ccc(C(=O)N[C@@H](CC(=O)O)C(=O)O)cc2)c(O)n1` the IC50 [1] was > 48000 nM.

In the case of `Nc1nc(N)c(CCCCc2ccc(C(=O)N[C@@H](Cc3ccccc3)C(=O)O)cc2)c(O)n1`, the IC50 [1] is reported as > 44500 nM.

In the case of `Nc1nc(N)c(CCCCc2ccc(C(=O)N[C@@H](CCC(=O)O)C(=O)O)cc2)c(=O)[nH]1` [DIDEAZAACYCLOTETRAHYDROFOLIC ACID], the inhibition in vivo at 50 mg/kg [5] is reported as 44%, the inhibition in vivo at 100 mg/kg [6] is reported as 37% and the Inhibition [2] is reported as 0%. The Toxicity [7] was 0, the inhibition in vivo at 200 mg/kg [8] was 92% and the inhibition in vivo at 400 mg/kg [9] was 78%. It also gave a Toxicity [10] of 1, a Toxicity [11] of 0 and an inhibition in vivo at 100 mg/kg [12] of 66%. For the same compound, the inhibition in vivo at 200 mg/kg [13] was 36%, the Toxicity [14] was 2 and the Toxicity [15] was 2. The Inhibition [3] was 80%, the Toxicity [16] was 2 and the inhibition in vivo at 50 mg/kg [17] was 17%. The Inhibition [4] was 0%, the Toxicity [18] was 0 and the inhibition in vivo at 400 mg/kg [19] was 100%. The IC50 [1] was 132 nM.

Compound `Nc1nc2c(c(=O)[nH]1)C[C@@H](CCc1ccc(C(=O)N[C@@H](CCC(=O)O)C(=O)O)cc1)CN2` [LOMETREXOL] has an IC50 [1] of 16 nM.
